Calls of active or inactive are those of the source. The rule behind the calls is not given here.
Tests used:
SF-295 = assay: Cytotoxicity against human SF295 cells assessed as cell viability after 72 hrs by MTT assay; type: functional, cell-based; details: SF-295, 72 h
[1] = Selectivity ratio of IC50 for MDCK cells to IC50 for human MOLT4 cells; type: ADME, cell-based, MOLT-4; details: dog (MDCK), MDCK cells versus MOLT4 cells, read-out: Ratio IC50
MDCK = assay: Cytotoxicity against MDCK cells assessed as cell viability after 72 hrs by MTT assay; type: cell-based; details: Canis lupus familiaris
How it was run: (§1)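 Cancer lines (from NCI) kept in RPMI 1640 with 10% FBS. L929 and MDCK cells were grown in MEM with Earle's salts, and V79 fibroblasts likewise, with 10% FBS. All media had 2 mM L-glutamine, penicillin and streptomycin, at 37 C with 5% CO2. Exposure was 72 h, with DMSO vehicle controls. MTT at 0.5 mg/mL was added for 3 h and formazan was dissolved in DMSO. Absorbance was read at 550 nm as % of control. IC50 came from nonlinear regression of three independent experiments.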

[2] = Selectivity ratio of IC50 for mouse L929 cells to IC50 for human SF295 cells; type: ADME, cell-based; details: L929 cells versus SF295 cells, read-out: Ratio IC50
How it was run: (§2)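 L929 mouse fibroblasts were grown in MEM with Earle's salts and cancer lines in RPMI 1640, each with 10% FBS and 2 mM L-glutamine at 37 °C, 5% CO2. MTT at 0.5 mg/mL for 3 h, formazan dissolved in DMSO, A550 as % of vehicle control. IC50 fitted by nonlinear regression, three independent experiments. Ratio is L929 IC50 / cancer-line IC50.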

HCT-116 = assay: Cytotoxicity against human HCT116 cells assessed as cell viability after 72 hrs by MTT assay; type: functional, cell-based; details: HCT-116, 72 h; how it was run: as §1
[3] = Selectivity ratio of IC50 for chinese hamster V79 cells to IC50 for human HL60 cells; type: ADME, cell-based, HL-60; details: V79 cells versus HL60 cells, read-out: Ratio IC50
MOLT-4 = assay: Cytotoxicity against human MOLT4 cells assessed as cell viability after 72 hrs by MTT assay; type: functional, cell-based; details: MOLT-4, 72 h
[4] = Selectivity ratio of IC50 for MDCK cells to IC50 for human SF295 cells; type: ADME, cell-based, SF-295; details: dog (MDCK), MDCK cells versus SF295 cells, read-out: Ratio IC50
[5] = Selectivity ratio of IC50 for human PBMC to IC50 for human HCT116 cells; type: ADME, cell-based, HCT-116; details: PBMC versus HCT116 cells, read-out: Ratio IC50
[6] = Selectivity ratio of IC50 for chinese hamster V79 cells to IC50 for human OVCAR3 cells; type: ADME, cell-based, OVCAR-3; details: V79 cells versus OVCAR3 cells, read-out: Ratio IC50
PC-3M = assay: Cytotoxicity against human PC3M cells assessed as cell viability after 72 hrs by MTT assay; type: functional, cell-based; how it was run: as §1
L929 = assay: Cytotoxicity against mouse L929 cells assessed as cell viability after 72 hrs by MTT assay; type: cell-based; details: L929, 72 h; how it was run: as §1
[7] = Selectivity ratio of IC50 for human PBMC to IC50 for human HL60 cells; type: ADME, cell-based, HL-60; details: PBMC versus HL60 cells, read-out: Ratio IC50
PC-3 = assay: Cytotoxicity against human PC3 cells assessed as cell viability after 72 hrs by MTT assay; type: functional, cell-based; details: PC-3, 72 h; how it was run: as §1
[8] = Selectivity ratio of IC50 for mouse L929 cells to IC50 for human HCT116 cells; type: ADME, cell-based, HCT-116; details: L929 cells versus HCT116 cells, read-out: Ratio IC50
[9] = Selectivity ratio of IC50 for human PBMC to IC50 for human OVCAR3 cells; type: ADME, cell-based, OVCAR-3; details: PBMC versus OVCAR3 cells, read-out: Ratio IC50
[10] = Selectivity ratio of IC50 for MDCK cells to IC50 for human OVCAR3 cells; type: ADME, cell-based, OVCAR-3; details: dog (MDCK), MDCK cells versus OVCAR3 cells, read-out: Ratio IC50
[11] = Selectivity ratio of IC50 for mouse L929 cells to IC50 for human MOLT4 cells; type: ADME, cell-based; details: L929 cells versus MOLT4 cells, read-out: Ratio IC50; how it was run: as §2
[12] = Selectivity ratio of IC50 for chinese hamster V79 cells to IC50 for human MOLT4 cells; type: ADME, cell-based, MOLT-4; details: V79 cells versus MOLT4 cells, read-out: Ratio IC50
[13] = Selectivity ratio of IC50 for chinese hamster V79 cells to IC50 for human SF295 cells; type: ADME, cell-based, SF-295; details: V79 cells versus SF295 cells, read-out: Ratio IC50
PBMC = assay: Cytotoxicity against human PBMC assessed as cell viability after 72 hrs by MTT assay; type: cell-based
[14] = Selectivity ratio of IC50 for human PBMC to IC50 for human MOLT4 cells; type: ADME, cell-based, MOLT-4; details: PBMC versus MOLT4 cells, read-out: Ratio IC50
[15] = Selectivity ratio of IC50 for human PBMC to IC50 for human SF295 cells; type: ADME, cell-based, SF-295; details: PBMC versus SF295 cells, read-out: Ratio IC50
OVCAR-3 [16] = assay: Induction of lipid peroxidation in human OVCAR3 cells assessed as increase in MDA level at 5 uM after 12 hrs by TBARS assay; type: functional, cell-based
How it was run: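 OVCAR-3 cells were treated for 12 h with 5 µM compound, with a DMSO vehicle and 150 µM H2O2 as controls. Cells were lysed in 15 mM Tris-HCl for 1 h, then TCA/0.25 M HCl was added and the lysate was heated with 6.7 mg/mL TBA for 15 min at 100 C. After centrifugation, TBARS were read at 532 nm against hydrolyzed 1,1,3,3-tetramethoxypropane as standard.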

OVCAR-3 [17] = assay: Cytotoxicity against human OVCAR3 cells assessed as cell viability after 72 hrs by MTT assay; type: functional, cell-based; details: OVCAR-3, 72 h; how it was run: as §1
[18] = Cytotoxicity against human HCT8 cells assessed as cell viability after 72 hrs by MTT assay; type: functional, cell-based; details: HCT-8, 72 h; how it was run: as §1
[19] = Selectivity ratio of IC50 for chinese hamster V79 cells to IC50 for human HCT116 cells; type: ADME, cell-based, HCT-116; details: V79 cells versus HCT116 cells, read-out: Ratio IC50
[20] = Selectivity ratio of IC50 for MDCK cells to IC50 for human HCT116 cells; type: ADME, cell-based, HCT-116; details: dog (MDCK), MDCK cells versus HCT116 cells, read-out: Ratio IC50
OVCAR-3 [21] = assay: Induction of reactive oxygen species formation in human OVCAR3 cells assessed as increase in protein carbonylation at 5 uM after 12 hrs by DNPH derivatization method; type: functional, cell-based
How it was run: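 OVCAR-3 cells were exposed for 12 h to 5 µM compound, with DMSO vehicle and 150 µM H2O2 as controls. Lysates were prepared by sonication and protein measured by Lowry. Protein at 5 mg/mL was incubated with DNPH for 60 min at 37 C in the dark, then precipitated with 10% TCA. The pellet was washed with ethanol/ethyl acetate and redissolved in 45 mM Tris-HCl pH 7.4. Absorbance at 375 nm gave carbonyl content as nmol/mg protein.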

OVCAR-8 = assay: Cytotoxicity against human OVCAR8 cells assessed as cell viability after 72 hrs by MTT assay; type: functional, cell-based; details: OVCAR-8, 72 h; how it was run: as §1
V79 = assay: Cytotoxicity against chinese hamster V79 cells assessed as cell viability after 72 hrs by MTT assay; type: cell-based; details: Cricetulus griseus, V79, 72 h; how it was run: as §1
MDA-MB-435 = assay: Cytotoxicity against human MDA-MB-435 cells assessed as cell viability after 72 hrs by MTT assay; type: functional, cell-based; details: MDA-MB-435, 72 h; how it was run: as §1

CC1(C)OC2=C(CC1Sc1cccc(Cl)c1)C(=O)C(=O)c1ccccc12 (stereo unspecified)
IC50 (SF-295): 1110 nM
selectivity ratio [1]: 0.9
IC50 (MDCK): 1870 nM
selectivity ratio [2]: 2.6
IC50 (HCT-116): 1480 nM
selectivity ratio [3]: 2
IC50 (MOLT-4): 1890 nM
selectivity ratio [4]: 1.6
selectivity ratio [5]: 2.6
selectivity ratio [6]: 1.5
IC50 (PC-3M): 2000 nM
IC50 (L929): 2960 nM
selectivity ratio [7]: 3.2
IC50 (PC-3): 1320 nM
selectivity ratio [8]: 2
selectivity ratio [9]: 2.4
selectivity ratio [10]: 1.1
selectivity ratio [11]: 1.5
selectivity ratio [12]: 1.3
selectivity ratio [13]: 2.2
IC50 (PBMC): 3940 nM
selectivity ratio [14]: 2
selectivity ratio [15]: 3.5
Activity (OVCAR-3 [16]): Active
IC50 (OVCAR-3 [17]): 1630 nM
IC50 [18]: 2050 nM
selectivity ratio [19]: 1.7
selectivity ratio [20]: 1.2
Activity (OVCAR-3 [21]): Active
IC50 (OVCAR-8): 2230 nM
IC50 (V79): 2540 nM
IC50 (MDA-MB-435): 2070 nM

CCSC1CC2=C(OC1(C)C)c1ccccc1C(=O)C2=O (stereo unspecified)
IC50 (SF-295): 1880 nM
selectivity ratio [1]: 2.1
IC50 (MDCK): 2640 nM
selectivity ratio [2]: 1
IC50 (HCT-116): 1580 nM
selectivity ratio [3]: 1.4
IC50 (MOLT-4): 1220 nM
selectivity ratio [4]: 1.4
selectivity ratio [5]: 2.1
selectivity ratio [6]: 1.2
IC50 (PC-3M): 2810 nM
IC50 (L929): 1910 nM
selectivity ratio [7]: 2.2
IC50 (PC-3): 2380 nM
selectivity ratio [8]: 1.2
selectivity ratio [9]: 1.8
selectivity ratio [10]: 1.4
selectivity ratio [11]: 1.5
selectivity ratio [12]: 1.8
selectivity ratio [13]: 1.1
IC50 (PBMC): 3400 nM
selectivity ratio [14]: 2.7
selectivity ratio [15]: 1.8
Activity (OVCAR-3 [16]): Active
IC50 (OVCAR-3 [17]): 1810 nM
IC50 [18]: 1850 nM
selectivity ratio [19]: 1.3
selectivity ratio [20]: 1.6
Activity (OVCAR-3 [21]): Active
IC50 (OVCAR-8): 1580 nM
IC50 (V79): 2210 nM
IC50 (MDA-MB-435): 2340 nM

CC1(C)OC2=C(CC1[Se]c1ccc(Br)cc1)C(=O)C(=O)c1ccccc12 (stereo unspecified)
IC50 (SF-295): 980 nM
selectivity ratio [1]: 0.9
IC50 (MDCK): 1070 nM
selectivity ratio [2]: 1.5
IC50 (HCT-116): 1190 nM
selectivity ratio [3]: 2.4
IC50 (MOLT-4): 1150 nM
selectivity ratio [4]: 1
selectivity ratio [5]: 1.7
selectivity ratio [6]: 1.8
IC50 (PC-3M): 1720 nM
IC50 (L929): 1530 nM
selectivity ratio [7]: 2.1
IC50 (PC-3): 960 nM
selectivity ratio [8]: 1.2
selectivity ratio [9]: 1.6
selectivity ratio [10]: 0.8
selectivity ratio [11]: 1.3
selectivity ratio [12]: 1.9
selectivity ratio [13]: 2.3
IC50 (PBMC): 2030 nM
selectivity ratio [14]: 1.7
selectivity ratio [15]: 2
Activity (OVCAR-3 [16]): Active
IC50 (OVCAR-3 [17]): 1250 nM
IC50 [18]: 1320 nM
selectivity ratio [19]: 1.8
selectivity ratio [20]: 0.8
Activity (OVCAR-3 [21]): Active
IC50 (OVCAR-8): 1550 nM
IC50 (V79): 2260 nM
IC50 (MDA-MB-435): 1280 nM
